Laboratory results published in ChEMBL document CHEMBL3259614, “Design, synthesis, and structure-activity relationship studies of novel fused heterocycles-linked triazoles with good activity and water solubility” (J Med Chem, 2014).
Converted amounts (≈) assume the structure as drawn.

Key:
Format in all cases: functional
[1] = test system: Candida albicans; experiment: Antimicrobial activity against Candida albicans SC5314 after 24 hrs by serial dilution method; conditions: SC5314, 24 h
Outline: (§1)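 Broth serial dilution MIC in 96-well plates following NCCLS/CLSI methods. Compounds were dissolved in DMSO and serially diluted in growth medium, with incubation at 35 °C. […] C. parapsilosis 22019 served as the quality-control strain in each assay.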

[2] = test system: Candida albicans; experiment: Antimicrobial activity against Candida albicans Y0109 after 24 hrs by serial dilution method; conditions: Y0109, 24 h; outline: as §1
[3] = test system: Candida parapsilosis; experiment: Antimicrobial activity against Candida parapsilosis 22019 after 24 hrs by serial dilution method; conditions: Lodderomyces parapsilosis, 22019, 24 h; outline: as §1
[4] = test system: Cryptococcus neoformans; experiment: Antimicrobial activity against Cryptococcus neoformans 32609 after 72 hrs by serial dilution method; conditions: Cryptococcus neoformans, 32609, 72 h; outline: as §1
[5] = test system: Nakaseomyces glabratus; experiment: Antimicrobial activity against Candida glabrata 537 after 24 hrs by serial dilution method; conditions: Nakaseomyces glabratus, 537, 24 h; outline: as §1
[6] = test system: Aspergillus fumigatus; experiment: Antimicrobial activity against Aspergillus fumigatus 7544 after 48 hrs by serial dilution method; conditions: Aspergillus fumigatus, 7544, 48 h; outline: as §1

| Structure (SMILES) | MIC [1] | MIC [2] | MIC [3] | MIC [4] | MIC [5] | MIC [6] |
| --- | --- | --- | --- | --- | --- | --- |
| C[C@@H](N1CCc2nc(-c3cccc(Cl)c3)sc2C1)[C@](O)(Cn1cncn1)c1ccc(F)cc1F | 4 µg/mL (≈ 7.97 µM) | 4 µg/mL (≈ 7.97 µM) | 2 µg/mL (≈ 3.98 µM) | 2 µg/mL (≈ 3.98 µM) | 4 µg/mL (≈ 7.97 µM) | 32 µg/mL (≈ 63.7 µM) |
| C[C@@H](N1CCc2nc(-c3cccc(F)c3)sc2C1)[C@](O)(Cn1cncn1)c1ccc(F)cc1F | 2 µg/mL (≈ 4.12 µM) | 2 µg/mL (≈ 4.12 µM) | 2 µg/mL (≈ 4.12 µM) | 2 µg/mL (≈ 4.12 µM) | 8 µg/mL (≈ 16.5 µM) | 32 µg/mL (≈ 65.9 µM) |
| Cc1cccc(-c2nc3c(s2)CN([C@H](C)[C@](O)(Cn2cncn2)c2ccc(F)cc2F)CC3)c1 | 2 µg/mL (≈ 4.15 µM) | 2 µg/mL (≈ 4.15 µM) | 1 µg/mL (≈ 2.08 µM) | 4 µg/mL (≈ 8.31 µM) | 4 µg/mL (≈ 8.31 µM) | 32 µg/mL (≈ 66.4 µM) |
| C[C@@H](N1CCc2nc(-c3cccc(Br)c3)sc2C1)[C@](O)(Cn1cncn1)c1ccc(F)cc1F | 2 µg/mL (≈ 3.66 µM) | 2 µg/mL (≈ 3.66 µM) | 2 µg/mL (≈ 3.66 µM) | 4 µg/mL (≈ 7.32 µM) | 8 µg/mL (≈ 14.6 µM) | 32 µg/mL (≈ 58.6 µM) |
| COc1cccc(-c2nc3c(s2)CN([C@H](C)[C@](O)(Cn2cncn2)c2ccc(F)cc2F)CC3)c1 | 1 µg/mL (≈ 2.01 µM) | 1 µg/mL (≈ 2.01 µM) | 1 µg/mL (≈ 2.01 µM) | 2 µg/mL (≈ 4.02 µM) | 1 µg/mL (≈ 2.01 µM) | 16 µg/mL (≈ 32.2 µM) |
| C[C@@H](N1CCc2nc(-c3ccc(C#N)cc3)sc2C1)[C@](O)(Cn1cncn1)c1ccc(F)cc1F | 0.0625 µg/mL (≈ 0.127 µM) | 0.125 µg/mL (≈ 0.254 µM) | 0.125 µg/mL (≈ 0.254 µM) | 0.125 µg/mL (≈ 0.254 µM) | 0.5 µg/mL (≈ 1.02 µM) | 16 µg/mL (≈ 32.5 µM) |
| C[C@@H](N1CCc2nc(-c3cccc(C#N)c3)sc2C1)[C@](O)(Cn1cncn1)c1ccc(F)cc1F | 0.125 µg/mL (≈ 0.254 µM) | 0.125 µg/mL (≈ 0.254 µM) | 2 µg/mL (≈ 4.06 µM) | 1 µg/mL (≈ 2.03 µM) | 2 µg/mL (≈ 4.06 µM) | 16 µg/mL (≈ 32.5 µM) |
| C[C@@H](N1CCc2nc(-c3cccs3)sc2C1)[C@](O)(Cn1cncn1)c1ccc(F)cc1F | 0.25 µg/mL (≈ 0.528 µM) | 0.25 µg/mL (≈ 0.528 µM) | 1 µg/mL (≈ 2.11 µM) | 0.5 µg/mL (≈ 1.06 µM) | 0.5 µg/mL (≈ 1.06 µM) | 8 µg/mL (≈ 16.9 µM) |
| C[C@@H](N1CCc2nc(-c3ccco3)sc2C1)[C@](O)(Cn1cncn1)c1ccc(F)cc1F | 0.25 µg/mL (≈ 0.546 µM) | 1 µg/mL (≈ 2.19 µM) | 1 µg/mL (≈ 2.19 µM) | 0.5 µg/mL (≈ 1.09 µM) | 0.5 µg/mL (≈ 1.09 µM) | 8 µg/mL (≈ 17.5 µM) |
| C[C@@H](N1CCc2nc(-c3ccncc3)sc2C1)[C@](O)(Cn1cncn1)c1ccc(F)cc1F | 0.0312 µg/mL (≈ 0.0667 µM) | 0.0312 µg/mL (≈ 0.0667 µM) | 0.125 µg/mL (≈ 0.267 µM) | 0.125 µg/mL (≈ 0.267 µM) | 0.125 µg/mL (≈ 0.267 µM) | 4 µg/mL (≈ 8.54 µM) |
| C[C@@H](N1CCc2nc(-c3cncc(F)c3)sc2C1)[C@](O)(Cn1cncn1)c1ccc(F)cc1F | 0.125 µg/mL (≈ 0.257 µM) | 0.125 µg/mL (≈ 0.257 µM) | 0.25 µg/mL (≈ 0.514 µM) | 0.125 µg/mL (≈ 0.257 µM) | 0.125 µg/mL (≈ 0.257 µM) | 8 µg/mL (≈ 16.4 µM) |
| C[C@@H](N1CCc2nc(-c3cncc(C#N)c3)sc2C1)[C@](O)(Cn1cncn1)c1ccc(F)cc1F | 0.125 µg/mL (≈ 0.253 µM) | 0.25 µg/mL (≈ 0.507 µM) | 0.25 µg/mL (≈ 0.507 µM) | 0.25 µg/mL (≈ 0.507 µM) | 0.5 µg/mL (≈ 1.01 µM) | 8 µg/mL (≈ 16.2 µM) |
| C[C@@H](N1CCc2nc(-c3ccc(C#N)nc3)sc2C1)[C@](O)(Cn1cncn1)c1ccc(F)cc1F | 0.0625 µg/mL (≈ 0.127 µM) | 0.0625 µg/mL (≈ 0.127 µM) | 0.25 µg/mL (≈ 0.507 µM) | 0.25 µg/mL (≈ 0.507 µM) | 0.5 µg/mL (≈ 1.01 µM) | 8 µg/mL (≈ 16.2 µM) |
| C[C@@H](N1CCc2nc(-c3ccc(F)nc3)sc2C1)[C@](O)(Cn1cncn1)c1ccc(F)cc1F | 0.0625 µg/mL (≈ 0.128 µM) | 0.125 µg/mL (≈ 0.257 µM) | 0.25 µg/mL (≈ 0.514 µM) | 0.125 µg/mL (≈ 0.257 µM) | 0.125 µg/mL (≈ 0.257 µM) | 8 µg/mL (≈ 16.4 µM) |
| COc1ccc(-c2nc3c(s2)CN([C@H](C)[C@](O)(Cn2cncn2)c2ccc(F)cc2F)CC3)cn1 | 0.25 µg/mL (≈ 0.501 µM) | 0.25 µg/mL (≈ 0.501 µM) | 0.5 µg/mL (≈ 1 µM) | 0.25 µg/mL (≈ 0.501 µM) | 0.5 µg/mL (≈ 1 µM) | 16 µg/mL (≈ 32.1 µM) |
| Cc1ncc(-c2nc3c(s2)CN([C@H](C)[C@](O)(Cn2cncn2)c2ccc(F)cc2F)CC3)cn1 | 0.0625 µg/mL (≈ 0.129 µM) | 0.0625 µg/mL (≈ 0.129 µM) | 0.25 µg/mL (≈ 0.517 µM) | 0.25 µg/mL (≈ 0.517 µM) | 0.25 µg/mL (≈ 0.517 µM) | 16 µg/mL (≈ 33.1 µM) |
| COc1ncc(-c2nc3c(s2)CN([C@H](C)[C@](O)(Cn2cncn2)c2ccc(F)cc2F)CC3)cn1 | 0.0625 µg/mL (≈ 0.125 µM) | 0.125 µg/mL (≈ 0.25 µM) | 0.25 µg/mL (≈ 0.5 µM) | 0.5 µg/mL (≈ 1 µM) | 0.25 µg/mL (≈ 0.5 µM) | 8 µg/mL (≈ 16 µM) |
| C[C@@H](N1CCc2sc(Br)cc2C1)[C@](O)(Cn1cncn1)c1ccc(F)cc1F | 2 µg/mL (≈ 4.26 µM) | 4 µg/mL (≈ 8.52 µM) | 8 µg/mL (≈ 17 µM) | 2 µg/mL (≈ 4.26 µM) | 4 µg/mL (≈ 8.52 µM) | 64 µg/mL (≈ 136 µM) |
| C[C@@H](N1CCc2sc(-c3ccccc3)cc2C1)[C@](O)(Cn1cncn1)c1ccc(F)cc1F | 1 µg/mL (≈ 2.14 µM) | 8 µg/mL (≈ 17.1 µM) | 8 µg/mL (≈ 17.1 µM) | 2 µg/mL (≈ 4.29 µM) | 4 µg/mL (≈ 8.57 µM) | 32 µg/mL (≈ 68.6 µM) |
| C[C@@H](N1CCc2sc(-c3ccc(F)cc3)cc2C1)[C@](O)(Cn1cncn1)c1ccc(F)cc1F | 2 µg/mL (≈ 4.13 µM) | 2 µg/mL (≈ 4.13 µM) | 8 µg/mL (≈ 16.5 µM) | 2 µg/mL (≈ 4.13 µM) | 4 µg/mL (≈ 8.26 µM) | 64 µg/mL (≈ 132 µM) |
